# Data as given in PubChem BioAssay AID871 (The Scripps Research Institute Molecular Screening Center, 2007).
# About 1,800 (0.95%) of roughly 190,000 compounds were called active. The entries come from a sample that favours actives as a whole. Unmarked numbers belong to inactive results.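 How the source made its calls: active means activation above the screen-wide mean of compound activation plus 3 SD (cut at about 130% in these data); inactive means the rest.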
# Experiment: IL-6 driven STAT3 reporter potentiators, primary screen, U3A cells, luciferase, luminescence, MLSCN library (AID 871);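 further: 0% = background luminescence of wells with medium and substrate only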
# Conditions: IL-6 STAT3-luciferase reporter, at 5.6 µM, stronger effect = higher value, 100% = signal with IL-6 EC80 alone
# Summary of the method: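 Assay system – human STAT1-deficient U3A cells with stable STAT3-luciferase reporter · Also added – IL-6 (33 ng/mL) · Schedule – compound 1 h, then IL-6 6 h at 37 °C · Technique – reporter luminescence signal · Evaluation – % activation versus median of IL-6-stimulated wells · Benchmarks – IL-6-only wells as 100% reference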
row,Compound,activation (% of control)
1,Cc1cccc(CSc2nc3c(c(=O)n2C)SCC3)c1,78.4%
2,COc1ccc(CCNC(=O)COC(=O)Cc2cc(OC)c(OC)c(OC)c2)cc1,111%
3,NS(=O)(=O)c1ccc(NC(=O)COC(=O)CCc2c[nH]c3ccccc23)cc1,108%
4,COc1ncnc2sc3c(c12)CCCC3,104%
5,COC(=O)/C(C#N)=C/c1occc1C,94.2%
6,Cc1ccc2nsnc2c1NC(=O)c1ccccc1[N+](=O)[O-],99.5%
7,O=C(COC(=O)c1ccccn1)Nc1cccc2ccccc12,94.8%
8,CC(=O)c1ccc(NC(=O)C(C)N(C)CC(=O)Nc2ccccc2Cl)cc1 (stereo not drawn),96.3%
9,CCOC(=O)CC(=O)CSc1nc(-c2ccccc2)cc(-c2ccc(Cl)cc2)c1C#N,98.1%
10,CCOc1ccc(NC(=S)N2CCC(N(C)CC3CCCO3)CC2)cc1 (stereo not drawn),102%
11,COc1ccccc1CN(C)c1nnnn1-c1ccccc1,99.5%
12,COCCn1c(C)cc(C2=NNC(=Nc3ccc(F)cc3)SC2)c1C,133% (active)
13,C[n+]1ccc(/C=C/c2c[nH]c3ccccc23)cc1,115%
14,C#CCSc1nnc(-c2sc3ccccc3c2Cl)o1,125%
15,COc1ccc(/C=C(/CC(=O)Nc2ccc(C)cc2)c2nc3ccccc3s2)cc1,103%
16,Oc1ccc(Cl)cc1/C=N/c1nc2ccccc2[nH]1,143% (active)
17,O=C(N/N=C1\CCSC1)c1cc(Cl)ccc1O,100%
18,O=C(CSc1nn(-c2ccc(F)cc2)c(=S)s1)NC1CCS(=O)(=O)C1 (stereo not drawn),98.1%
19,CSc1nc2sc3c(c2c(=O)[nH]1)CCc1ccccc1-3,136% (active)
20,COc1ccc(Cc2nnc(NC(=O)c3cc(OC)c(OC)c(OC)c3)s2)cc1OC,91.5%
21,CCC1CCCCN1C(=S)Nc1ccc(SC(F)F)cc1 (stereo not drawn),94.3%

row,Compound,activation (% of control)
1,O=C(O)c1ccccc1-c1ccccc1C(=O)Nc1nccs1,101%
2,CCN(CC)P(=O)(Nc1ccc(SC(F)F)cc1)c1ccc(N(C)C)cc1NC(=O)c1ccco1 (stereo not drawn),131%
3,Cc1cc(/C=N/NC(=O)c2cccnc2)c(C)n1CC(C)C,118%
4,N#CCSc1nn(-c2ccc(F)cc2)c(=S)s1,103%
5,O=C(NC1CCCCC1)N1CCc2[nH]c3ccccc3c2C1,96%
6,CSc1ncnc2sc(C)c(C)c12,91.1%
7,O=C(COc1ccccc1)Nc1ccc(N2CCN(C(=O)c3cccs3)CC2)cc1,93.1%
8,O=C(Cc1c[nH]c2ccccc12)OCCOC(=O)Cc1c[nH]c2ccccc12,136% (active)
9,CN(C)/C(=N\OC(=O)c1ccccc1)c1nonc1N,97.7%
10,Cc1ccc(C2C(C#N)C(C#N)N3CCCN23)cc1 (stereo not drawn),141% (active)
11,CCn1cc(C(=O)NCCCN2CCCCCC2)c(=O)c2cc(S(=O)(=O)N3CCc4ccccc4C3)ccc21,108%
12,O=C(NC(Cc1c[nH]c2ccccc12)C(=O)O)/C(=C/c1ccco1)NC(=O)c1ccccc1 (stereo not drawn),107%
13,Cc1ccc(C(=O)N2CCCC(c3ccccc3)=N2)cc1,92.1%
14,COc1ccc(C2C(C(C)=O)=C(O)C(=O)N2Cc2cccnc2)cc1 (stereo not drawn),100%
15,N#Cc1ccccc1NC(=O)COc1c(Br)cc(Br)c2cccnc12,151% (active)
16,Cc1nn2c3ccccc3nc2n(C)c1=O,91%
17,CCC(C)NC(=O)c1nn(C)c(=O)c2ccccc12 (stereo not drawn),100%
18,CCOC(=O)C1(Cc2cccc(OC)c2)CCN(C(C)COC)CC1 (stereo not drawn),108%
19,Cc1csc(CN(C)C(=O)CC2C(=O)NCCN2CC(C)(C)C)n1 (stereo not drawn),96.6%
20,N#Cc1c(C(F)(F)F)cc(-c2ccccc2)nc1SCC(=O)N1CCOCC1,107%
21,Cc1nc2scc(-c3cccs3)c2c(=O)n1N,97.7%

row,Compound,activation (% of control)
1,COc1cccc2sc(Nc3nc(C)c(C(C)=O)s3)nc12,108%
2,NS(=O)(=O)c1cccc(NC(=O)CN2CCCc3ccccc32)c1,106%
3,Cc1ccc2c(c1)c1ncnc(N3CCc4ccccc4C3)c1n2C,133% (active)
4,COc1cccc(NC(=O)C(C)Oc2ccccc2)c1 (stereo not drawn),97.5%
5,C/C(=N\NC(=O)CCn1nc(C)cc1C)C(C)(C)C,95.6%
6,Oc1cccc(C2c3[nH]c4ccccc4c3CCN2Cc2cnn(-c3ccccc3)c2)c1 (stereo not drawn),138% (active)
7,O=[N+]([O-])c1ccccc1Nc1ccc(O)cc1,104%
8,C=Cn1c(C(=O)O)ccc1-c1ccc(OC)cc1,103%
9,COc1ccc(C)cc1NC(=O)c1ccc(-c2ccc(C(C)=O)cc2)o1,78.6%
10,CN1C(=O)/C(=N/OC(=O)c2ccccc2Br)c2ccccc21,100%
11,CCOP(=O)(OCC)C(Nc1ccc([N+](=O)[O-])cc1)c1ccc(Cl)cc1 (stereo not drawn),109%
12,CC1CCC2(CC1)NC(=O)N(Cc1nnc(-c3cccs3)o1)C2=O (stereo not drawn),96.4%
13,CSc1ncccc1C(=O)Nc1nc2ccc(F)cc2s1,90.7%
14,CCOC(=O)c1c(/N=C/c2cc(C)ccc2O)sc2c1CCC2,99.7%
15,NC(=O)Cn1nc([N+](=O)[O-])nc1Oc1ccc(Br)cc1,93.7%
16,Cc1c(CCO)c(=O)[nH]n1C(=O)c1c(F)cccc1F,134% (active)
17,CCOc1cc(C(=O)N2CCc3cc(OC)c(OC)cc3C2)ccc1OC(F)F,133% (active)
18,Cc1cccc(C2c3[nH]c4ccccc4c3CCN2C(=O)c2cc(-c3cccn3C)n[nH]2)n1 (stereo not drawn),134% (active)
19,CCc1c(C)nc2c(OC)cccc2c1Cl,101%
20,COC(=O)c1[nH]c2cccc(C)c2c1NC(=O)CN1CCCc2ccccc21,140% (active)
21,O=C(CN1CCCC1)N1CCN(c2ccccc2)CC1,104%
